# The list is not random: actives were taken first. Their share in the collection is about 4.5%.
# MDM2 E3 inh – inhibitors of human Mdm2 E3 ubiquitin ligase; cell-based MDM2 ubiquitination luciferase reporter, 2 h; 0 = plate control, 100 = twice control, blank-subtracted; signal enhancement, % at 5 µM; 210,000 compounds, 0.11% hits;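 active means signal enhancement of 30% or more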;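 further: luminescence tracks abundance of the self-degrading MDM2-luciferase fusion protein; higher signal means inhibition of MDM2 E3 ligase activity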
#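 System: stable MDM2–luciferase fusion reporter cells / Input: 2000 cells seeded into each well / Schedule: 4 h settle plus 2 h compound, 37 °C / Compound: single-point 5 µM / Buffer or medium: cells held in DMEM / Benchmarks: control and blank well means / Evaluation: percent signal gain over controls, blank-subtracted / Measured by: luciferase luminescence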
# PERK inh – human PERK inhibition, primary cell-based screen; AID 1416; CHO PERK-DD fusion, SEAP luminescence translation reporter; Q9NZJ5; 220,000 compounds, 0.17% hits; inhibition, % at 5.6 µM;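 active means inhibition above the mean inhibition of all tested compounds plus 3 SD, set separately per screening campaign, cut at about 2.9% in these data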;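 further: PERK kinase domain activated by AP20187 dimerizer at 100 nM; 0% = DMSO with dimerizer and 100% = rapamycin at 8.4 µM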
# NF-kB neuron act – NF-kB expression increase, human neuronal cells | NF-kB reporter expression; hits give high values | fold change at 12.5 µM | 190,000 compounds, 1.6% hits | AID 1239; in the data active means fold change above about 3.3
# AHR activator – activates the human aryl hydrocarbon receptor; P35869; AHR-responsive luciferase reporter cells, luminescence; activation, % at 5 µM; 320,000 compounds, 2.5% hits; in the data active means activation above about 47%;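 further: 0% = vehicle wells and 100% = reference agonist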
# Target sequence (P35869 whole entry, looked up): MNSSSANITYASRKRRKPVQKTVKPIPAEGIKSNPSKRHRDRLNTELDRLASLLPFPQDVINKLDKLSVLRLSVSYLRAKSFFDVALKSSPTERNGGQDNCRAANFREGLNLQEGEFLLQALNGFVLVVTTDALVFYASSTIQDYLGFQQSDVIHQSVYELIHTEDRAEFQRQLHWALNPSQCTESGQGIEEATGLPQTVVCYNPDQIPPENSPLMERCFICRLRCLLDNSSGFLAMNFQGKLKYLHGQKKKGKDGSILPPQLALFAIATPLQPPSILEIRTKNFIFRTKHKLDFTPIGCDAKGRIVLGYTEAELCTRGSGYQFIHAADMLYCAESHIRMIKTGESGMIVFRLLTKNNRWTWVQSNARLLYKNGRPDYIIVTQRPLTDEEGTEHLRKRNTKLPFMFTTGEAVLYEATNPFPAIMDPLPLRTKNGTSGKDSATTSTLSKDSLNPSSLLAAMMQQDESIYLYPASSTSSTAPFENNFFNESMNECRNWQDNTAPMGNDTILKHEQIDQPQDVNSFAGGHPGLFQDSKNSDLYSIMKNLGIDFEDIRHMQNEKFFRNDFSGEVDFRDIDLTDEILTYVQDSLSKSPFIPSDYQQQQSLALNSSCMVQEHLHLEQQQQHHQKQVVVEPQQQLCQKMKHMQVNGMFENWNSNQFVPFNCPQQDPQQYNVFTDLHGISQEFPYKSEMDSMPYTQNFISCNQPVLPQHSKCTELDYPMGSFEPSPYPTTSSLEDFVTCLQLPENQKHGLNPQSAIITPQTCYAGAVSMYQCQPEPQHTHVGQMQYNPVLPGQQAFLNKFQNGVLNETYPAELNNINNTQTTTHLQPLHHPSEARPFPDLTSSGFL
# STAT1 activator – increases IFN-gamma driven STAT1 reporter signal; NIH 3T3 STAT1-luciferase reporter, luminescence; 100% = IFN-gamma alone, no compound; activation (% of control), % at 5.5 µM; 200,000 compounds, 2.6% hits; AID 932;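 active means activation above the screen-wide mean activation plus 3 SD, cut at about 130% in these data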;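 further: raw ratio to IFN-gamma control signal so 100% means no change and 0% no light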
# APP 5'UTR act – APP 5'UTR luciferase reporter activation; activation, % at 2 µM; 190,000 compounds, 1% hits; SH-SY5Y APP 5'UTR luciferase reporter, luminescence; zero percent = DMSO vehicle wells;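 active means activation above a set limit, based on mean plus 3 SD of controls, cut at about 140% in these data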
# The depositor's hits bear a star; . = no result shown.
SMILES,MDM2 E3 inh,PERK inh,NF-kB neuron act,AHR activator,STAT1 activator,APP 5'UTR act
COc1ccc2nc(NC(=O)c3cc(C)oc3C)sc2c1,.,-1,2.5,-7,139*,145*
COCCNC(=O)c1cc(-c2ccccc2)nn1CC1CC(c2cccnc2)=NO1 (stereo unspecified),.,.,.,3,.,.
CN(C(=O)COc1ccccc1C(=O)NCCc1ccccc1)c1ccccc1,4,0,1.3,-3,100,-1
CCOc1ccccc1CNC(=O)c1c([N+](=O)[O-])c(C)nn1C,-2,0,0.98,61*,94,-10
O=C(Cn1c(=O)n(-c2ccc(F)cc2)c(=O)c2sccc21)c1ccccc1,7,0,0.97,-1,100,8
O=C(O)c1cn(C2CC2)c2cc(N3CCN(S(=O)(=O)c4ccc5c(c4)OCCO5)CC3)c(F)cc2c1=O,4,1,1.7,7,101,-3
C=CCOC(=O)/C(=C\c1cccc2ccccc12)NC(=O)c1ccccc1,-6,-2,2,1,136*,18
COc1cccc(NC(=O)c2ccccc2)c1,.,.,.,9,.,.
O=C(Nc1ccc(-c2cn3ccsc3n2)cc1)C1CCCC1,-6,0,4*,1,123,127
Cn1c(=O)c(C(=O)NCC2CCCO2)c(O)c2ccccc21 (stereo unspecified),-14,0,2.4,16,129*,20
COc1ccc(NC(=O)c2ccco2)c([N+](=O)[O-])c1,-13,0,2.5,0,138*,49
COc1cccc(CNCCSc2nnnn2C)c1,-25,-1,0.87,1,98,4
c1ccc(SCc2nc3ccccc3s2)nc1,.,.,.,44,.,.
CC1(C)CC(=O)C=C(c2cccc(O)c2)C1,.,.,.,-2,.,.
O=C(Nc1nc2ccccc2[nH]1)C1CCCC1,-11,-1,0.93,17,136*,89
COC(=O)C1=C(C)N(CC2CC2)C(=O)N[C@H]1c1ccccc1,.,.,.,-2,.,.
O=c1c(Cl)c(NCc2ccccc2Cl)cnn1C12CC3CC(CC(C3)C1)C2,2,0,1.1,-1,102,-3
CC(Sc1nnc(NC2CCCCC2)s1)C(=O)Nc1ccc2c(c1)C(=O)c1ccccc1C2=O (stereo unspecified),-8,0,1.2,36,142*,32
COc1ccccc1-c1cc(C(=O)Nc2cccnc2)no1,-14,1,2.8,2,131*,-96
COc1ccc(O)c(C(=O)CC(=O)c2ccccc2)c1,-65,-2,3.4*,-2,132*,134
Cc1ccc(-c2cc(-c3ccc(C)o3)nc(N)c2C#N)cc1,14,0,1.1,3,97,7
O=C1Nc2ccccc2O/C1=C\c1ccccc1,.,.,.,61*,.,.
CCCCN(CC)CCCNC(=O)c1cn(-c2ccc(OC)cc2)c(=O)c2ccccc12,.,.,.,2,.,.
CC(=O)c1ccc(NC(=O)Nc2ccccc2)cc1,-21,0,3.6*,0,121,138*
CCOc1ccccc1NC(=O)c1ccc2ccccc2c1,.,.,.,67*,.,.
SMILES,MDM2 E3 inh,PERK inh,NF-kB neuron act,AHR activator,STAT1 activator,APP 5'UTR act
CC(=O)c1sc(N/N=C2\CC3CC2C(C)C3(C)C)nc1C (stereo unspecified),4,1,1.9,5,131*,57
Cc1nc2sc(C(=O)c3ccccc3)c(N)c2c(C)c1C,.,0,.,22,114,13
O=C(COc1ncnc2ccccc12)Nc1ccc(S(=O)(=O)N2CCOCC2)cc1,-3,0,.,-2,.,.
COc1ccc(/C=N/N(C(C)=O)c2nc(-c3ccc(C)cc3)cs2)cc1,-11,0,1.2,13,102,-2
O=C(Nc1ccc(F)c(F)c1)c1ccc2c(c1)OCO2,-30,1,2.5,5,138*,81
Cc1cc(N)n(-c2nc(-c3cccnc3)nc3ccccc23)n1,-13,0,0.73,61*,105,26
COc1cccc(CNC(=O)CNS(=O)(=O)c2ccc(Br)s2)c1,.,.,.,2,.,.
COc1ccc(OC)c(NC(=O)c2ccc(OC3CSC3)cc2)c1,-5,0,1.4,-5,100,-8
Cc1ccc2nc(-c3ccc(N4C(=N)SC5CS(=O)(=O)CC54)cc3)sc2c1 (stereo unspecified),-24,1,1.2,6,130*,71
CSc1ccc(/C=C(/NC(=O)c2ccc(C)cc2)C(=O)Nc2cccc(C)c2)cc1,-2,-1,1.3,2,102,20
Cc1ccccc1C(=O)Nc1ccc(Cl)cn1,-64,1,2.5,-4,129*,68
Cc1c(Cl)cccc1-n1c(SCC(=O)N2CCC(C(=O)O)CC2)nc2ccccc2c1=O,.,.,.,-3,.,.
O=c1[nH]c2cc3c(cc2cc1CN(Cc1cccnc1)C(=S)NCc1ccco1)OCCO3,14,0,1.1,28,99,-22
N#Cc1cc2ccccc2nc1SCc1ccccn1,11,-1,5.3*,41,147*,186*
NNC(=O)CN1CCCc2ccccc21,-31,0,0.91,71*,148*,103
Cc1nn(-c2ccccc2)c(N2CCCC2)c1/C=N/NC(=S)Nc1ccc(F)cc1,.,.,.,7,.,.
COc1cc2c(cc1OC)CN(CC(=O)Nc1ccc(C#N)cc1)CC2,.,0,1.1,-4,98,15
Cc1ccc2c(c1)sc1nc(=O)n(-c3ccc(Cl)cc3)c(=O)n12,-3,0,1.4,15,99,-7
Cn1c(CCC(=O)O)nc2cc(S(=O)(=O)N3CCCCC3)ccc21,.,.,.,0,.,.
Cc1sc2c(c1C)C(=O)NC(c1cccc(O)c1)N2 (stereo unspecified),-2,0,1.9,55*,103,14
O=C(Nc1ccccc1C(=O)Nc1ccc(F)cc1)c1ccco1,.,.,.,172*,.,.
CCOC(=O)Cc1nc2ccccc2o1,23,1,0.94,0,106,2
N/C(=N\OC(=O)c1ccc(Br)cc1)c1ccccc1,-8,2,9.7*,25,150*,124
CCc1ccccc1N1C(=O)[C@@H]2Cc3ccccc3CN2C1=O,-10,-2,.,1,.,.
CCOc1ccc(/C=C/C(=O)Nc2ccccc2C(F)(F)F)cc1,7,2,1.5,3,105,15
O=C(Nc1ccccc1)c1cccc(=O)o1,-8,1,.,-1,.,.
C/C(=C\C(=O)c1ccccc1)Nc1ccc(O)cc1,-13,1,4.5*,3,140*,3
Cc1ccc2nc(SCc3nnc(-c4ccccc4)o3)[nH]c2c1,-9,0,1,38,97,6
Cc1ccccc1OCCC(=O)Nc1cc(S(=O)(=O)N2CCOCC2)ccc1OC(C)C,.,.,.,-1,.,.

# Screens (PubChem BioAssay)
